{"source": "paper PMC5226292", "about": "(Pharmacology Research & Perspectives, 2016)", "key": {"hGPR40": {"molecular_target": "hGPR40 (Homo sapiens, UniProt O14842)", "sequence (O14842 whole entry)": "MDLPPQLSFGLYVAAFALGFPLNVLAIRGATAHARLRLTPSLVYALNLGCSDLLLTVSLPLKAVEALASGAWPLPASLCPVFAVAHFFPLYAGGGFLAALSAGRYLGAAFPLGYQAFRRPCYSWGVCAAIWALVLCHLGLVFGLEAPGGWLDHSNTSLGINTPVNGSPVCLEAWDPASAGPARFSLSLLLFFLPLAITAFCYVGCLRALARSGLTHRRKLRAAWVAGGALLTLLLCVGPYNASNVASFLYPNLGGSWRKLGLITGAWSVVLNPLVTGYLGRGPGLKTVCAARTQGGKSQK", "experiment": "Calcium flux assay", "assay_type": "cell-based"}, "[1]": {"tested_on": "nuclear hormone receptors, other G-protein-coupled receptors (GPCRs) and enzyme targets", "experiment": "Broad range of assays: nuclear hormone receptors, other GPCRs and enzyme targets", "conditions": "data not shown"}, "[2]": {"tested_on": "primary islets from WT mice", "experiment": "Insulin secretion from isolated WT mouse islets", "assay_type": "cell-based", "conditions": "11.2 mmol/L glucose, 90 min", "outline": "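Islets came from 2-3-month-old male wild-type C57BL/6 mice and were purified on a Histopaque-1100 gradient. They were exposed to test compound, or linoleic acid as reference ligand, in 11.2 mmol/L glucose. Insulin secretion is expressed as fold over vehicle, analysed by ANOVA with Dunnett's comparison.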"}, "[3]": {"tested_on": "primary islets from GPR40 KO mice", "experiment": "Insulin secretion from isolated GPR40 KO mouse islets", "assay_type": "cell-based", "conditions": "11.2 mmol/L glucose, 90 min", "outline": "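Islets from 2–3-month-old male GPR40 KO mice were purified on a Histopaque-1100 gradient and cultured overnight in RPMI-1640 with 10% FBS and antibiotics. They were preincubated 30 min in EBSS with 0.1% BSA and 2.8 mmol/L glucose. Islets were then incubated 90 min with 2.8 or 11.2 mmol/L glucose plus rising test compound levels (6 batches of 4 islets per condition). Linoleic acid and GLP-1(7-36) amide served as controls. Insulin was measured by ECL, expressed as fold over vehicle, and compared by ANOVA with Dunnett's test.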"}, "[4]": {"experiment": "Compound exposure in lean mice", "assay_type": "in vivo, mouse", "conditions": "single oral dose 10 mg/kg, over 8 h", "outline": "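Male ICR mice; single oral dose in 0.5% methylcellulose/0.25% Tween-80. EDTA-plasma collected by retro-orbital bleed at 0.5, 1, 2, 4 and 8 h post-dose. Total circulating test compound measured by LC-MS.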"}, "normal ICR mice": {"tested_on": "normal ICR mice", "experiment": "IPGTT in lean ICR mice", "assay_type": "in vivo, mouse", "outline": "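Male ICR mice aged 9-10 weeks were fasted overnight (about 1600 to 0800) and randomized by fasting glucose and body weight. Test compound or vehicle (0.5% methylcellulose/0.25% Tween-80) was given orally 60 min before IP glucose. Serum was sampled at 0, 3, 6 and 15 min and assayed with a Mesoscale rat/mouse insulin kit.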"}, "WT mice": {"tested_on": "WT mice", "experiment": "OGTT in WT mice", "assay_type": "in vivo, mouse", "conditions": "oral 30 mg/kg, 60 min before OGTT, versus vehicle", "outline": "(§1)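 Chow-fed male mice aged 2–3 months (WT, GPR40 KO or GPR120 KO) were fasted overnight from about 1600 and randomized at about 0800 by fasting glucose and body weight. Oral test compound 30 mg/kg or vehicle (0.5% methylcellulose, 0.25% Tween-80) was given 60 min before oral glucose 2 g/kg. Tail-blood glucose was read by glucometer at 0, 15, 30, 60 and 120 min, averaging two readings, and analysed by repeated-measures ANOVA.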"}, "GPR40 KO mice": {"tested_on": "GPR40 KO mice", "experiment": "OGTT in GPR40 KO mice", "assay_type": "in vivo, mouse", "conditions": "oral 30 mg/kg, 60 min before OGTT, versus vehicle", "outline": "as §1"}, "[5]": {"tested_on": "diet-induced obese (DIO) mice", "experiment": "Glycemic control in DIO mice", "assay_type": "in vivo, mouse", "conditions": "oral 10 mg/kg once daily", "outline": "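Male DIO mice aged 5–6 months were acclimated for 2 weeks and randomized by body weight and fasting blood glucose. They received oral test compound at 10 mg/kg or vehicle (0.5% methylcellulose, 0.25% Tween-80) once daily for 15 days, dosed 60 min before oral glucose. OGTTs on days 1 and 15 sampled tail blood at 0, 15, 30, 60 and 120 min by glucometer, averaging two readings.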"}, "STZ-treated DIO mice": {"tested_on": "STZ-treated DIO mice", "experiment": "Glycemic control in STZ-treated DIO mice", "assay_type": "in vivo, mouse", "conditions": "for glucose AUC during OGTTs on days 7 and 14: oral once daily, LY2881835 30 mg/kg, sitagliptin 3 mg/kg", "outline": "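Male DIO mice aged 5–6 months got IP streptozotocin 50 mg/kg twice in one week. Two weeks later, mice with 9 am glucose of 180–300 mg/dL were randomized by body weight and glucose. Dosing was oral, once daily for 16 days: test compound 30 mg/kg given 30 min and sitagliptin 3 mg/kg 60 min before OGTTs on days 1, 7 and 14. Glucose was sampled at 0–120 min and glucose AUC calculated; 7 per group, with age-matched non-STZ mice included.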"}, "individuals with T2D": {"tested_on": "individuals with T2D", "conditions": "oral, 12 weeks, ref Araki et al. 2012, Burant et al. 2012; cited from earlier work"}, "Zucker fa/fa rats": {"tested_on": "Zucker fa/fa rats", "experiment": "Glycemic control in fatty Zucker fa/fa rats", "assay_type": "in vivo, rat", "conditions": "oral once daily, LY2881835 1 mg/kg, rosiglitazone 3 mg/kg", "outline": "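Male Zucker fa/fa rats aged 2–3 months were acclimated for 2 weeks and randomized by body weight and glucose (n = 6/group). Test compound 1 mg/kg, rosiglitazone 3 mg/kg or vehicle was given orally once daily for 21 days. OGTTs on days 1 and 21 sampled blood at 0, 10, 20, 40 and 60 min, averaging two readings. Age-matched lean rats were included.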"}}, "note": "Entries after “also recorded” stand apart in the source; their conditions may differ.", "data": [{"smiles": "CC#C[C@@H](CC(=O)O)c1ccc(OCc2ccc(CN3CCC4(C=Cc5ccccc54)CC3)cc2)cc1", "note": "[LY2881835, (3S)‐3‐(4‐{[4‐(1′H‐spiro[indene‐1,4′‐piperidin]‐1′‐ylmethyl)benzyl]oxy}phenyl)hex‐4‐ynoic acid]", "values": [{"measurement": "EC50", "setting": "hGPR40", "value": "164 ± 94", "unit": "nM"}, {"measurement": "signals in assay systems not expressing GPR40", "setting": "[1]", "value": "No positive signals were detected"}, {"measurement": "insulin secretion in WT primary islets", "setting": "[2]", "value": "statistically significant increase in insulin secretion"}, {"measurement": "insulin secretion in GPR40 KO primary islets", "setting": "[3]", "value": "Enhanced insulin secretion was absent; also recorded: No insulin secretion"}, {"measurement": "plasma concentration time course", "setting": "[4]", "value": "peaked and remained elevated at 15, 30, and 60 min followed by a slight decrease in levels throughout the 8 h study"}, {"measurement": "insulin AUC during IPGTT", "setting": "normal ICR mice; oral 10 mg/kg dose group, versus vehicle", "value": "statistically significant enhancement in insulin AUC"}, {"measurement": "insulin secretion during IPGTT", "setting": "normal ICR mice; oral 0.3, 1, 3 and 10 mg/kg, 60 min before IP glucose 2 g/kg", "value": "clear dose‐dependent enhancement in insulin secretion"}, {"measurement": "glucose levels during OGTT", "setting": "WT mice", "value": "significant glucose lowering"}, {"measurement": "glucose levels during OGTT", "setting": "GPR40 KO mice", "value": "had no effect on glucose levels"}, {"measurement": "hypoglycemia", "setting": "[5]", "value": "no evidence of hypoglycemia was observed"}, {"measurement": "fasting glucose levels at time 0 of the OGTTs", "setting": "[5]; 60 min after administration", "value": "significantly reduced"}, {"measurement": "glucose levels during OGTTs", "setting": "[5]; OGTTs on days 1 and 15", "value": "Significant reductions in glucose levels"}, {"measurement": "blood glucose during OGTT after a single treatment", "setting": "STZ-treated DIO mice; oral 30 mg/kg, day 1", "value": "lowered blood glucose"}, {"measurement": "glucose AUC during OGTTs on days 7 and 14", "setting": "STZ-treated DIO mice", "value": "Results are similar"}]}, {"smiles": "N[C@@H](CC(=O)N1CCn2c(nnc2C(F)(F)F)C1)Cc1cc(F)c(F)cc1F", "note": "[sitagliptin, reference compound]", "values": [{"measurement": "glucose AUC during OGTTs on days 7 and 14", "setting": "STZ-treated DIO mice", "value": "Results are similar"}]}, {"smiles": "CCCCC/C=C\\C/C=C\\CCCCCCCC(=O)O", "note": "[linoleic acid, reference compound]", "values": [{"measurement": "insulin secretion in GPR40 KO primary islets", "setting": "[3]", "value": "a reduction in insulin secretion was seen"}, {"measurement": "insulin secretion in GPR40 KO primary islets", "setting": "[3]; listed as LA", "value": "No insulin secretion"}]}, {"smiles": "Cc1cc(OCCCS(C)(=O)=O)cc(C)c1-c1cccc(COc2ccc3c(c2)OC[C@H]3CC(=O)O)c1", "note": "[TAK‐875]", "values": [{"measurement": "HbA1c reduction", "setting": "individuals with T2D", "value": "superior to historical data with DPPIV inhibitors and comparable with that of sulfonylureas"}]}, {"smiles": "CN(CCOc1ccc(CC2SC(=O)NC2=O)cc1)c1ccccn1", "note": "(stereo not shown) [rosiglitazone, Rosiglitazone]", "values": [{"measurement": "blood glucose during OGTT on day 1", "setting": "Zucker fa/fa rats", "value": "no glucose lowering"}]}]}
